Compound activity as filed in PubChem BioAssay.
CSC inhib – cancer stem cell inhibition | cancer stem cell-like cells viability, luminescence | inhibition, % at 7.5 µM | hit rate 1.1% among 300,000 | AID 2717; in the data active = inhibition above about 75%; tested in HMLE shEcad cells
XBP1 UPR activ – adaptive UPR (XBP1) activation. activation, % at 20 µM. hit rate 0.33% among 330,000. CHO-XBP1 luciferase reporter, IRE1-XBP1 UPR activation, luminescence; percent of tunicamycin response, DMSO as zero;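 active = versus positive control, 20 µM dose yields 30% or more activation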;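 note: 100% = tunicamycin at 10 µg/mL and 0% = DMSO only wells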
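assay system = CHO-XBP1 luciferase reporter cells | amount = 1000 cells/well | buffer or medium = F12 plus 10% FBS | compound dosing = single point, 20 µM final compound, 1% DMSO | incubation = 16-18 h cell attachment at 37 °C, then 6 h compound exposure | detection = Steady-Glo luminescence read | controls = tunicamycin 10 µg/mL and vehicle-only wells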
Beta cell apopt – blocks beta cell apoptosis. INS-1E cytokine-induced death, ATP luminescence, 48 h; percent of positive-control rescue, neutral wells zero. hit rate 0.8% among 300,000. protection from apoptosis, % (test concentration not listed). AID 435005;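 active = Every replicate reaches about 75%, or at least half do and their mean reaches it too, limit read from the data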;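 note: 0% = cytokine-treated negative control wells and 100% = positive control rescue; higher means more ATP so stronger rescue from cytokine killing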
T cruzi inh – T. cruzi replication inhibition | hit rate 1.4% among 300,000 | inhibition, % (no concentration beside the values) | T. cruzi beta-gal in NIH3T3, luminescence, 90 h;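 active = mean inhibition across valid replicates above about 55%, limit read from the data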;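 note: signal also drops with host cell toxicity which is not excluded here; 0% = plate median of DMSO wells and 100% = zero luminescence signal; higher percent means less beta-gal luminescence so fewer parasites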
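Test system: β-gal T. cruzi (Tulahuen C4) inside NIH/3T3 cells / Quantity: 5,000 cells/well / Measured by: luminescence from GalScreen with 0.05% NP40, read after 60 min / Medium: DMEM plus 2% FBS / Measure: parasite load inhibition, % / Reagent: Tulahuen C4 trypomastigotes, 5000/well / Schedule: co-culture of at least 90 h after 3 h attachment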
CHOP UPR activ – activators of apoptotic arm of unfolded protein response (CHOP). CHO-CHOP luciferase reporter, UPR activation, luminescence; percent of tunicamycin response over DMSO baseline. activation, % at 10 µM. hit rate 0.34% among 330,000. AID 449763;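 active = at 10 µM dose, activation of 40% or more, normalized to positive control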;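 note: 100% = tunicamycin at 10 µg/mL and 0% = DMSO alone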
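Test system: CHO-CHOP cells, stable luciferase reporter of PERK-eIF2a-CHOP signalling | Quantity: 500 CHO-CHOP cells per well | Buffer or medium: F12 plus 10% serum | Compound dosing: 10 µM single point, 0.5% DMSO | Schedule: 6 h compound treatment, 37 °C | Signal: Luciferase luminescence | Control set: Tunicamycin high control, DMSO low control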
Mdm2-MdmX inh – disrupts the human Mdm2-MdmX interaction | SaOS-2 split-luciferase Mdm2/MdmX complementation, luminescence | inhibition, % at 8 µM | hit rate 3% among 330,000 | AID 485346 | O15151+Q00987;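 active = inhibition of at least 50% at 8 µM in the primary screen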
Target sequence (O15151 whole entry, looked up): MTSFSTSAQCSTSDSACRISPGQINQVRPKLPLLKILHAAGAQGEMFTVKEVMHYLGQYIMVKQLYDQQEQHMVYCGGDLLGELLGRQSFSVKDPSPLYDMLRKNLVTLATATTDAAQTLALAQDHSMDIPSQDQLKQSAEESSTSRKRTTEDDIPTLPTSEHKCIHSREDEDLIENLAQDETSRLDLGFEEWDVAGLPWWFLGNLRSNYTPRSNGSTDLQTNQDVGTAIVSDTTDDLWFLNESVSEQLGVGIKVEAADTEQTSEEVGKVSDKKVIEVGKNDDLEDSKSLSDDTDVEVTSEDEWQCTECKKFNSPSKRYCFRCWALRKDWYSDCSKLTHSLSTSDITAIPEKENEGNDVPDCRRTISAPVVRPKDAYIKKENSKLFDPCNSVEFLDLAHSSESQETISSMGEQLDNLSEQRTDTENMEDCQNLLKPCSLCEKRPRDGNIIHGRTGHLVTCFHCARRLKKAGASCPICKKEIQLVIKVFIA
Target sequence (Q00987 whole entry, looked up): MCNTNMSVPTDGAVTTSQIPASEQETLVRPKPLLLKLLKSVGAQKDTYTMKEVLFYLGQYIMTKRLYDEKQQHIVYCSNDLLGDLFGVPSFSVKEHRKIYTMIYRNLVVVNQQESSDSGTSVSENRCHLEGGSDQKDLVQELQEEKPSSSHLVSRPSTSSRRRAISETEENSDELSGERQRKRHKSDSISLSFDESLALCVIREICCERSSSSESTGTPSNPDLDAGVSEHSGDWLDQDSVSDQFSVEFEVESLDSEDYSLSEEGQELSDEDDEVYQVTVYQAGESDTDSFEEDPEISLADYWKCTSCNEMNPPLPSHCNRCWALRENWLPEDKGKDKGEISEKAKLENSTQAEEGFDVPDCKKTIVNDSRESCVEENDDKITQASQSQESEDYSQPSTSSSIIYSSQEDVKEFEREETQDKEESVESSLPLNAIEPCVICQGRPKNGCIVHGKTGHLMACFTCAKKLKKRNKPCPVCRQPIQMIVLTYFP
CHOP UPR conf – confirmation of apoptotic unfolded protein response (CHOP) activators | shares compounds with CHOP UPR activ | CHO-CHOP cells, CHOP-luciferase reporter luminescence; percent of tunicamycin response, DMSO as zero | activation, % at 10 µM | hit rate 64% among 1,000; in the data active = activation above about 33%;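 note: 0% = DMSO wells and 100% = tunicamycin 10 µg/mL wells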
UPR XBP1 confirm – adaptive UPR (XBP1) activation, confirmed; shares compounds with XBP1 UPR activ; activation, % at 20 µM; CHO-XBP1 IRE1-XBP1 luciferase reporter, luminescence; hit rate 63% among 1,000;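 active = reporter signal at least 30% of the positive control's activation in two or more of four replicate wells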;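 note: plate controls were DMSO negative control for no effect and tunicamycin 10 µg/mL positive control for full effect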
Mdm2-MdmX conf – confirmation of human Mdm2/MdmX interaction inhibitors; shares compounds with Mdm2-MdmX inh; Mdm2-MdmX binding, luminescent assay; inhibition, % at 8 µM; hit rate 55% among 10,000; in the data active = inhibition above about 40%
FLuc counter – full-length luciferase inhibition in Mdm2/MdmX counter-screen. shares compounds with Mdm2-MdmX inh. SaOS-2 full-length luciferase counterscreen, luminescence. inhibition, % at 8 µM. hit rate 77% among 6,200. AID 504607;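 active = mean inhibition at 8 µM reaching about 37%, which flags the compound as non-specific, limit read from the data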;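 note: p53-null SaOS-2 cells with luciferase driven by a doxycycline-inducible promoter; compound on cells about two nights before reading with doxycycline added after day one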
Numbers without * were called inactive; . = not tested or not shown. Only some compounds are listed: those with a hit (about 5% of all), similar ones and a draw of the others.

SMILES	CSC inhib	XBP1 UPR activ	Beta cell apopt	T cruzi inh	CHOP UPR activ	Mdm2-MdmX inh	CHOP UPR conf	Mdm2-MdmX conf	FLuc counter	others
CCc1nnc(N/N=C/c2cc(Br)c(O)cc2O)n1N	-4.1	-1.8	-3.8	-2.4	-0.7	-5.2	.	.	.
CCOC(=O)C1(CCCc2ccccc2)CCN(C2CCN(C(C)=O)CC2)CC1	30.3	-1.9	-6.1	11.9	-1.3	10.8	.	.	.
COc1ccc(CNc2oc(COc3ccccc3)nc2C#N)cc1	6.7	1.7	-3.5	36.3	4.6	17.2	.	.	.
Oc1ccccc1CN1CCC(C(O)(c2ccccc2)c2ccccc2)CC1	-13.8	-2.3	-0.1	3.8	0.5	49.7	.	.	.
CCc1cc(C(=O)N2CCN(S(=O)(=O)c3ccc(Cl)cc3)CC2)sc1C	.	-3.0	-1.3	.	-1.1	31.8	.	.	.
C/C(=N\NC(=O)COc1ccccc1-c1ccccc1)c1ccccn1	44.7	0.6	80.6*	71.1*	104.7*	86.2*	204.5*	72.1*	51.0*
Nc1nnnn1/N=C/C(Br)=C/c1ccccc1	122.0*	-3.4	41.6	-15.9	109.2*	100.4*	64.4*	92.8*	50.0*
COc1ccc(NC(=S)N2CCC(c3nc4ccccc4o3)CC2)c(OC)c1	3.8	-0.5	2.2	-8.6	3.5	-2.3	.	.	.
N#CCC(=O)Nc1ccc(C(=O)NCc2cccc(Cl)c2)cc1	-3.9	-0.7	-1.5	-3.2	1.6	-12.2	.	.	.
COc1ccc(CNC(=O)CN2C(=O)COc3ccc(S(=O)(=O)N4CCCCC4)cc32)cc1	-8.4	-0.3	-3.7	-6.6	-1.3	-1.1	.	.	.
CCC(=O)c1ccc(OCC(=O)c2ccc3c(c2)NC(=O)CO3)cc1	-8.5	-1.4	2.3	-10.3	1.9	10.1	.	.	.
Cc1ccc(N2CCN(c3ccc(NCc4nc5ccccc5n4C)cc3)CC2)cc1	-9.0	66.1*	11.7	21.3	45.1*	2.4	37.0*	.	.	UPR XBP1 confirm=88.9*
Nc1ncnc(NCc2ccccc2)c1[N+](=O)[O-]	-18.1	9.3	-4.9	-15.3	-1.8	26.2	.	.	.
CCOC(=O)CCS(=O)(=O)c1nc(-c2ccccc2)cc(C(F)(F)F)n1	100.0*	-10.8	30.7	-55.7	72.8*	100.3*	-8.8	100.2*	51.2*
O=C(CCCN1C(=O)S/C(=C\C=C\c2ccccc2)C1=O)Nc1ccc(O)cc1	-1.6	10.8	-0.8	1.6	63.9*	53.3*	1.9	-0.6	.
CC(NC(=O)CN(c1cccc(C(F)(F)F)c1)S(=O)(=O)c1ccc(Cl)c([N+](=O)[O-])c1)c1ccccc1 (stereo not drawn)	98.1*	3.5	6.5	5.0	103.7*	82.3*	140.0*	55.2*	35.1
CC(CC(=O)NCC1CCCO1)c1ccccc1 (stereo not drawn)	-11.7	2.0	-5.8	-6.6	-2.6	4.1	.	.	.
O=C(Nc1nc(-c2ccccn2)cs1)c1cc(Cl)ccc1[N+](=O)[O-]	94.0*	-1.1	93.2*	63.8*	65.7*	83.3*	166.7*	75.2*	32.3
COc1ccc2[nH]cc(C(=O)CCl)c2c1	38.6	-6.5	-68.0	60.9*	101.8*	95.1*	39.0*	99.8*	51.1*
CCOc1ccc(S(=O)(=O)N=C(c2ccccc2)N2CCOCC2)cc1	-15.3	-0.6	-2.4	.	1.3	7.0	.	.	.
O=C(COc1ccc(S(=O)(=O)N2CCOCC2)cc1)N1CCN(c2ccccc2)CC1	5.8	-3.5	-1.1	-17.1	3.7	9.2	.	.	.
C/C(CC(C)(C)C1CCCCC1)=N\NC(N)=S	.	69.1*	.	55.8*	71.6*	56.2*	43.2*	6.5	.	UPR XBP1 confirm=30.7*
O=C(Nc1ccc(O)c2c(=O)cc(-c3cccc(Cl)c3)oc12)c1ccccc1Cl	-3.0	15.5	.	-4.5	52.3*	91.5*	46.3*	2.2	.
O=[N+]([O-])c1ccc(N/N=C/c2cccc(O)c2O)c(S(=O)(=O)N2CCOCC2)c1	72.0	54.3*	12.9	-5.3	133.2*	22.5	86.3*	.	.	UPR XBP1 confirm=32.6*
COc1cccc(CN(CC2CCCO2)S(=O)(=O)c2ccc(S(=O)(=O)N(C)C)cc2)c1 (stereo not drawn)	2.2	-1.6	0.4	2.7	-2.2	11.6	.	.	.
SMILES	CSC inhib	XBP1 UPR activ	Beta cell apopt	T cruzi inh	CHOP UPR activ	Mdm2-MdmX inh	CHOP UPR conf	Mdm2-MdmX conf	FLuc counter	others
C/C(=N\NC(=O)c1ccc(Cl)cc1)c1ccccn1	98.1*	2.4	105.4*	60.5*	407.0*	95.5*	403.2*	27.2	.
COc1ccc(C2C3=C(CC(C)(C)CC3=O)OC(N)=C2[N+](=O)[O-])cc1 (stereo not drawn)	.	-1.0	-3.7	-12.3	-0.8	5.3	.	.	.
CCOc1cc(/C=N/NC(N)=S)cc(Br)c1OCc1ccccc1C	45.2	60.8*	12.2	78.5*	68.7*	23.7	40.9*	.	.	UPR XBP1 confirm=60.4*
COc1ccc2cc(C)c3nnc(SCC(=O)Nc4nc(-c5ccc(F)cc5)cs4)n3c2c1	16.8	215.8*	-7.3	9.2	160.4*	86.4*	88.3*	25.1	.	UPR XBP1 confirm=216.5*
Cc1nc2ccccc2n1-c1nc(-c2ccco2)cc(C(F)(F)F)n1	148.5*	57.0*	131.0*	-11.8	174.1*	77.2*	132.5*	100.2*	8.5	UPR XBP1 confirm=43.4*
C=CCn1c(SCC(=O)Nc2ccc(S(N)(=O)=O)cc2)nnc1-c1cnccn1	-8.4	-3.9	4.2	-18.6	-2.1	13.6	.	.	.
C/C(=N/Nc1nc(C)c(C)s1)c1cccc([N+](=O)[O-])c1	-1.5	0.6	4.1	5.7	2.1	-19.3	.	.	.
COc1cccc2sc(N3CCN(c4nc5ccccc5s4)CC3)nc12	10.6	94.2*	51.3	16.4	87.7*	61.8*	42.5*	61.2*	80.7*	UPR XBP1 confirm=86.2*
C=CCNc1ncnc2c1[nH]c1ccccc12	-14.1	5.5	5.5	14.1	0.6	-1.1	.	.	.
CCC(C(=O)NCc1ccc(F)cc1)N(Cc1cccs1)C(=O)c1snc(C(N)=O)c1N (stereo not drawn)	.	-0.5	-2.9	5.0	0.2	-12.4	.	.	.
COc1ccc(-c2cc(C(F)(F)F)nc(S(C)(=O)=O)n2)cc1	96.4*	2.3	-31.1	-17.9	43.1*	100.7*	8.8	80.2*	52.8*
